Reference: ChEMBL document CHEMBL4359928, “Scaffold Morphing To Identify Novel DprE1 Inhibitors with Antimycobacterial Activity” (ACS Med Chem Lett, 2019)
Values after ≈ are worked out from the molar mass of the structure shown.

What was measured:
[1] = tested on: Mycobacterium tuberculosis; assay: Antimycobacterial activity against Mycobacterium tuberculosis H37Rv assessed as reduction in bacterial cell growth by resazurin reduction method; format: functional
[2] = Inhibition of DprE1 in Mycobacterium tuberculosis
[3] = Clearance in rat; format: ADME; settings: in vivo
[4] = tested on: Mycobacterium tuberculosis; assay: Bactericidal activity against Mycobacterium tuberculosis; format: functional
[5] = Permeability across apical to basolateral side in human Caco2 cells; format: ADME, cell-based; settings: Caco-2, read-out: permeability
[6] = Lipophilicity, logD of compound; format: physicochemical; settings: octanol/water
[7] = target: Cytochrome P450 3A4 (Homo sapiens, UniProt P08684); assay: Inhibition of CYP3A4 (unknown origin); format: ADME
Cytochrome P450 3A4, sequence (P08684 whole entry): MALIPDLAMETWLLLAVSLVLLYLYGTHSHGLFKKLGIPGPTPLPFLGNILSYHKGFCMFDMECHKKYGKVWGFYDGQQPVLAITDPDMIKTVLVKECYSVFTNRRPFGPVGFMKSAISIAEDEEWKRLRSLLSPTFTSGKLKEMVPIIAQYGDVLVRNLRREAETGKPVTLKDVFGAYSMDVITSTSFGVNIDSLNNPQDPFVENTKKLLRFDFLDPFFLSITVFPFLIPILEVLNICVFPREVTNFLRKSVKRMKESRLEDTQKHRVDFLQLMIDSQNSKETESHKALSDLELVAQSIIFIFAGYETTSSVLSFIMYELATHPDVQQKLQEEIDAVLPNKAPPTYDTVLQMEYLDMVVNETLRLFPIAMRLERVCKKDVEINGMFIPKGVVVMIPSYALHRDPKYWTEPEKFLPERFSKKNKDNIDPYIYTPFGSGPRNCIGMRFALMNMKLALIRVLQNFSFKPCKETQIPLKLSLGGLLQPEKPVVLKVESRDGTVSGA

[8] = target: Cytochrome P450 2D6 (Homo sapiens, UniProt P10635); assay: Inhibition of CYP2D6 (unknown origin); format: ADME
Cytochrome P450 2D6, sequence (P10635 whole entry): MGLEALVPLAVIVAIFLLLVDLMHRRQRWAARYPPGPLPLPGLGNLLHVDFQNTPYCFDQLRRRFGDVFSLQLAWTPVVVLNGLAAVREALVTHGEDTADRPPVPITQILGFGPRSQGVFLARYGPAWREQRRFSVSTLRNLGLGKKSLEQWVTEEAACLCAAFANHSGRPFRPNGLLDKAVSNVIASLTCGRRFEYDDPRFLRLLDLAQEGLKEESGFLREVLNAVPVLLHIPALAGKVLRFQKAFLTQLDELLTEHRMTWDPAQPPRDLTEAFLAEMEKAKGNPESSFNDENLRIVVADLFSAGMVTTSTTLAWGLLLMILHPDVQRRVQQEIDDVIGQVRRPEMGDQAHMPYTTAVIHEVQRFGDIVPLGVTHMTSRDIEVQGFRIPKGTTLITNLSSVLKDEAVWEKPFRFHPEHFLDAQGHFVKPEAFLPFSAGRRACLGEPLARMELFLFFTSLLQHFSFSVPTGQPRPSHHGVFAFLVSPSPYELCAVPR

[9] = target: Cytochrome P450 2C19 (Homo sapiens, UniProt P33261); assay: Inhibition of CYP2C19 (unknown origin); format: ADME
Cytochrome P450 2C19, sequence (P33261 whole entry): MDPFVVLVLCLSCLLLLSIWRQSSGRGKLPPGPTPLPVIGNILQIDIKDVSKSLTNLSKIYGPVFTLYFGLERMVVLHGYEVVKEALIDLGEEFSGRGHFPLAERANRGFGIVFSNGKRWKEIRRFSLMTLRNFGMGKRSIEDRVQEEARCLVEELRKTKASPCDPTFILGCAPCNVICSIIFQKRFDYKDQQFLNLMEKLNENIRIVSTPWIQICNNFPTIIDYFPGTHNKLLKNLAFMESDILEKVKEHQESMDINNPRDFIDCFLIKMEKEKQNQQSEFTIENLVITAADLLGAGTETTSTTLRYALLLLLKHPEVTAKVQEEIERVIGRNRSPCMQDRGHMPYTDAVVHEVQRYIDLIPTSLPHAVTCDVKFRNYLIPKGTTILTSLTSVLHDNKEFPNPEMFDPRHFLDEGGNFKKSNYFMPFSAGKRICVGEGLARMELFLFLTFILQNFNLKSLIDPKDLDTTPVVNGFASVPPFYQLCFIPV

[10] = Permeability across basolateral to apical side in human Caco2 cells; format: ADME, cell-based; settings: Caco-2, read-out: permeability
[11] = target: Voltage-gated inwardly rectifying potassium channel KCNH2 (Homo sapiens, UniProt Q12809); assay: Inhibition of human ERG
Voltage-gated inwardly rectifying potassium channel KCNH2, sequence (Q12809 whole entry): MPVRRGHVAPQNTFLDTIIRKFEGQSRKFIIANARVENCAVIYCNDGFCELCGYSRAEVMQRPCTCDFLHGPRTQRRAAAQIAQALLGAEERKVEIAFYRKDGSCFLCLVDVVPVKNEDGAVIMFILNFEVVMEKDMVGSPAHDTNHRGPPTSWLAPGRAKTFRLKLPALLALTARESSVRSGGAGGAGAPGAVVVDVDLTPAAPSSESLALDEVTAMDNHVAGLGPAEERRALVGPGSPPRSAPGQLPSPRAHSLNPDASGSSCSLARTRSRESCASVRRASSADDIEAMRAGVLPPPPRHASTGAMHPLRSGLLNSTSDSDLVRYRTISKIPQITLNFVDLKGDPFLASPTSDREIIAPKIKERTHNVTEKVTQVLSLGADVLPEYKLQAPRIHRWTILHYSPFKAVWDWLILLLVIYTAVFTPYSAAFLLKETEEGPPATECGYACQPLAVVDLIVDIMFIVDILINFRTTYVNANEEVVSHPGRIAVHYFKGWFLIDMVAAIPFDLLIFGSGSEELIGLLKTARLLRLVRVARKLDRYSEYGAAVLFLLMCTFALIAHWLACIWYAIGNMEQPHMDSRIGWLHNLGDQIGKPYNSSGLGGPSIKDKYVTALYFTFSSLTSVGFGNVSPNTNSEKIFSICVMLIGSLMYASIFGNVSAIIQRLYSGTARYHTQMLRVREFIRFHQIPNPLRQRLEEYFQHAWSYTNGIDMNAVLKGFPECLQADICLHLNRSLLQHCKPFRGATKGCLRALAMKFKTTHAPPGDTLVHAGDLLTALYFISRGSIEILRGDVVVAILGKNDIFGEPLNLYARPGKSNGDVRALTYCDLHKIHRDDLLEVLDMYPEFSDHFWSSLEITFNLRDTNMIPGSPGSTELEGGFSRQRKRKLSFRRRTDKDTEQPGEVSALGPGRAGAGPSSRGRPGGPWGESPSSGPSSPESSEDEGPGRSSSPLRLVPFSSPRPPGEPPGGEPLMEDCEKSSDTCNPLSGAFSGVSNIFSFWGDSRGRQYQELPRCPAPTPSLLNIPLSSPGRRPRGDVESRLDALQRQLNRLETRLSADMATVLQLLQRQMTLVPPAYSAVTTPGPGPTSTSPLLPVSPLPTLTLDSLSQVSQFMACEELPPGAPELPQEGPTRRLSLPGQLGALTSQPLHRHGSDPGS

[12] = Protein binding in human plasma assessed as free fraction; format: ADME, cell-free
[13] = target: Cytochrome P450 2C9 (Homo sapiens, UniProt P11712); assay: Inhibition of CYP2C9 (unknown origin); format: ADME
Cytochrome P450 2C9, sequence (P11712 whole entry): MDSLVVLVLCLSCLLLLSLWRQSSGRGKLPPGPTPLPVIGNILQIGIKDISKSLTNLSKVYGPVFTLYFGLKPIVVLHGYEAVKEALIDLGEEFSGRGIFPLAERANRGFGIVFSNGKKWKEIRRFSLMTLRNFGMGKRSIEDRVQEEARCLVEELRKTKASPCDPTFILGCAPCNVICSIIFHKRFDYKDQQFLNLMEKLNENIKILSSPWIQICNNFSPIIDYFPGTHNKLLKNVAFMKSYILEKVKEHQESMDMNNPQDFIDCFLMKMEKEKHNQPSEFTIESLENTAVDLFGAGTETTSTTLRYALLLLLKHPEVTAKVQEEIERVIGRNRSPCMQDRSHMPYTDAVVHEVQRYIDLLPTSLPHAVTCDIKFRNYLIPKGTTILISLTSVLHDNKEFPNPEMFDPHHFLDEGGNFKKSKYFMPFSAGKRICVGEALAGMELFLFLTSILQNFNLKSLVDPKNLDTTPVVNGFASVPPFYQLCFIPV

[14] = Aqueous solubility of DMSO-dried solid compounds; format: physicochemical; settings: buffer
[15] = target: Cytochrome P450 1A2 (Homo sapiens, UniProt P05177); assay: Inhibition of CYP1A2 (unknown origin); format: ADME
Cytochrome P450 1A2, sequence (P05177 whole entry): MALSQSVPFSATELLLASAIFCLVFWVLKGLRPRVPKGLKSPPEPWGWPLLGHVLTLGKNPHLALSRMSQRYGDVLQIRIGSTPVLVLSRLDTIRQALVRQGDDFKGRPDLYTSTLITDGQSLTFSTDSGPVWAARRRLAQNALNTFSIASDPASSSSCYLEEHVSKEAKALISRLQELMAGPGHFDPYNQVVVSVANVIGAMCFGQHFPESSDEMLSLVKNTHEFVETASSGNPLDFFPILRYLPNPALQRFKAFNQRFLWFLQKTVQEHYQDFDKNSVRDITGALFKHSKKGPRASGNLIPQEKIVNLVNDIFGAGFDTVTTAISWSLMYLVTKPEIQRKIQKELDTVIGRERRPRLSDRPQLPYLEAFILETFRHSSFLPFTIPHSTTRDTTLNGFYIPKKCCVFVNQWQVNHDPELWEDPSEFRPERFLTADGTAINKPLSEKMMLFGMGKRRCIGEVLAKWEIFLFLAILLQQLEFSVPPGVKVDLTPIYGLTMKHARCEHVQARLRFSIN

[16] = tested on: Mycobacterium tuberculosis; assay: Bactericidal activity against Mycobacterium tuberculosis infected in mouse assessed as reduction in colony forming unit at 1 to 2 times of antimycobacterial MIC incubated for 10 days; format: functional
[17] = tested on: Mycobacterium tuberculosis; assay: Antimycobacterial activity against Mycobacterium tuberculosis H37Rv infected in BALB/c mouse assessed as reduction in bacterial burden in mouse lung at 30 mg/kg, po administered for 4 weeks starting from day 28 post infection; format: functional
How it was run: (§1)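 Chronic TB model in BALB/c mice infected by the aerosol route. Oral treatment began 28 days post-infection and ran 4 weeks. Bacterial burden was read as log10 CFU in lungs and spleen.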

[18] = tested on: Mycolicibacterium smegmatis; assay: Antimycobacterial activity against Mycobacterium smegmatis mc2 155 assessed as reduction in bacterial cell growth by resazurin reduction method; format: functional
[19] = tested on: Bacillus subtilis; assay: Antibacterial activity against Bacillus subtilis; format: functional
[20] = AUC (0 to infinity) in BALB/c mouse infected with Mycobacterium tuberculosis H37Rv at 10 mg/kg, po administered for 4 weeks starting from day 28 post infection; format: ADME, organism-based; parameters: dose 10 mg/kg, time infinity, route oral; settings: in vivo
How it was run: (§2)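 Male BALB/c mice with chronic TB, aerosol-infected, given 10 or 30 mg/kg orally in multiple doses over a 4-week course that began 28 days post-infection. Plasma concentration–time profiles were taken from infected animals. PK parameters are reported as mean ± SD, n = 3.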

[21] = tested on: Corynebacterium pseudodiphtheriticum; assay: Antibacterial activity against Corynebacterium pseudodiphtheria; format: functional
[22] = tested on: Proteus vulgaris; assay: Antibacterial activity against Proteus vulgaris; format: functional
[23] = tested on: Corynebacterium pseudotuberculosis; assay: Antibacterial activity against Corynebacterium pseudotuberculosis; format: functional
[24] = Cmax in BALB/c mouse infected with Mycobacterium tuberculosis H37Rv at 10 mg/kg, po administered for 4 weeks starting from day 28 post infection; format: ADME, organism-based; parameters: dose 10 mg/kg, route oral; settings: in vivo; how it was run: as §2
[25] = Toxicity in BALB/c mouse infected with Mycobacterium tuberculosis H37Rv assessed as organ weight loss at 10 to 30 mg/kg, po administered for 4 weeks starting from day 28 infection; format: organism-based; settings: in vivo, 672 h
How it was run: (§3)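 Infected BALB/c mice received repeated oral dosing for 4 weeks in the chronic efficacy study. Adverse events were assessed as body weight loss, organ weight loss and gross pathology.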

[26] = tested on: Rhodococcus; assay: Antibacterial activity against Rhodococcus sps; format: functional
[27] = tested on: Listeria monocytogenes; assay: Antibacterial activity against Listeria monocytogenes; format: functional
[28] = AUC (0 to infinity) in BALB/c mouse infected with Mycobacterium tuberculosis H37Rv at 30 mg/kg, po administered for 4 weeks starting from day 28 post infection; format: ADME, organism-based; parameters: dose 30 mg/kg, route oral, time infinity; settings: in vivo; how it was run: as §2
[29] = Oral bioavailability in rat; format: ADME, organism-based; settings: in vivo
[30] = Toxicity in BALB/c mouse infected with Mycobacterium tuberculosis H37Rv assessed as gross pathology at 10 to 30 mg/kg, po administered for 4 weeks starting from day 28 infection; format: organism-based; settings: in vivo, 672 h; how it was run: as §3
[31] = Half life in BALB/c mouse infected with Mycobacterium tuberculosis H37Rv at 10 mg/kg, po administered for 4 weeks starting from day 28 post infection; format: ADME, organism-based; settings: in vivo; how it was run: as §2
[32] = tested on: Corynebacterium glutamicum; assay: Antibacterial activity against Corynebacterium glutamicum; format: functional
[33] = tested on: Pseudomonas aeruginosa; assay: Antibacterial activity against Pseudomonas aeruginosa; format: functional
[34] = tested on: Enterococcus faecalis; assay: Antibacterial activity against Enterococcus faecalis; format: functional
[35] = Cmax in BALB/c mouse infected with Mycobacterium tuberculosis H37Rv at 30 mg/kg, po administered for 4 weeks starting from day 28 post infection; format: ADME, organism-based; parameters: dose 30 mg/kg, route oral; settings: in vivo; how it was run: as §2
[36] = Half life in BALB/c mouse infected with Mycobacterium tuberculosis H37Rv at 30 mg/kg, po administered for 4 weeks starting from day 28 post infection; format: ADME, organism-based; settings: in vivo; how it was run: as §2
[37] = Tmax in BALB/c mouse infected with Mycobacterium tuberculosis H37Rv at 30 mg/kg, po administered for 4 weeks starting from day 28 post infection; format: ADME, organism-based; settings: in vivo; how it was run: as §2
[38] = tested on: Staphylococcus aureus; assay: Antibacterial activity against Staphylococcus aureus; format: functional
[39] = tested on: Pseudomonas putida; assay: Antibacterial activity against Pseudomonas putida; format: functional
[40] = Toxicity in BALB/c mouse infected with Mycobacterium tuberculosis H37Rv assessed as body weight loss at 10 to 30 mg/kg, po administered for 4 weeks starting from day 28 infection; format: organism-based; settings: in vivo, 672 h; how it was run: as §3
[41] = tested on: Prescottella equi; assay: Antibacterial activity against Rhodococcus equi; format: functional; settings: Rhodococcus (subgen. Prescottella) equi
[42] = tested on: Mycobacterium tuberculosis; assay: Bactericidal activity against Mycobacterium tuberculosis infected in human THP1 cells assessed as reduction in colony forming unit at antimycobacterial MIC incubated for 7 days; format: functional
[43] = tested on: Escherichia coli; assay: Antibacterial activity against Escherichia coli; format: functional
[44] = tested on: Mycobacterium tuberculosis; assay: Antimycobacterial activity against Mycobacterium tuberculosis H37Rv infected in BALB/c mouse assessed as reduction in bacterial burden in mouse spleen at 30 mg/kg, po administered for 4 weeks starting from day 28 post infection; format: functional; how it was run: as §1
[45] = Tmax in mouse at MIC in presence of CYP pan inhibitor 1-aminobenzotriazole; format: ADME; settings: in vivo
[46] = Tmax in BALB/c mouse infected with Mycobacterium tuberculosis H37Rv at 10 mg/kg, po administered for 4 weeks starting from day 28 post infection; format: ADME, organism-based; settings: in vivo; how it was run: as §2
[47] = tested on: Nocardia farcinica; assay: Antibacterial activity against Nocardia farcinica; format: functional
[48] = Mycobacterium tuberculosis, H37Rv, read-out: MIC

C[C@H]1COC2(CCN(c3nc(=O)c4cc(C(F)(F)F)cc([N+](=O)[O-])c4s3)CC2)O1 [BTZ-043]
MIC [1, 48]: 0.003 to 0.006 µM (≈ 0.00129 to 0.00259 µg/mL)

COc1cc(C(=O)NCCF)c2ncn(Cc3ncnc(OC)c3C)c2c1
IC50 [2]: 5 nM
MIC [1, 48]: < 0.39 µM

COc1ncnc(Cn2cnc3c(C(=O)NCCF)cc(C)cc32)c1C
IC50 [2]: 8 nM
MIC [1, 48]: 0.78 µM (≈ 0.279 µg/mL)

COc1ncnc(Cn2cc(C(=O)NCCO)c3ncc(C)cc32)c1C [TBA-7371]
clearance [3]: 27 mL/min/kg
MBC [4]: 1.56 µM (≈ 0.554 µg/mL)
MIC [1]: 0.78 µM (≈ 0.277 µg/mL)

NNC(=O)c1ccncc1 [ISONIAZID]
MIC [1, 48]: 0.44 µM (≈ 0.0603 µg/mL)

COc1cc(C(=O)NCCF)c2ncn(Cc3ncnc(N(C)C)c3C)c2c1
Papp A→B [5]: 26 ×10⁻⁶ cm/s
logD [6]: 2 to 2.1
IC50 [7]: > 50000 nM
IC50 [8]: > 50000 nM
IC50 [9]: > 50000 nM
Papp B→A [10]: 22 ×10⁻⁶ cm/s
IC50 [11]: > 33000 nM
fraction unbound [12]: 0.31
IC50 [2]: 16 nM
IC50 [13]: > 50000 nM
solubility [14]: > 1000 µM
MIC [1, 48]: < 0.39 µM
IC50 [15]: > 50000 nM

Cc1cc(C(=O)NCC(F)F)c2ncn(Cc3ncnc(N(C)C)c3C)c2c1
IC50 [2]: 4 nM
MIC [1, 48]: < 0.39 µM

CO[C@H]1/C=C/O[C@@]2(C)Oc3c(C)c(O)c4c(O)c(c(/C=N/N5CCN(C)CC5)c(O)c4c3C2=O)NC(=O)/C(C)=C\C=C\[C@H](C)[C@H](O)[C@@H](C)[C@@H](O)[C@@H](C)[C@H](OC(C)=O)[C@@H]1C [RIFAMPIN]
MIC [1, 48]: 0.01 µM (≈ 0.00823 µg/mL)

COc1cc(C(=O)NCC(F)F)c2ncn(Cc3ncnc(N(C)C)c3C)c2c1
IC50 [2]: 9 nM
MIC [1, 48]: < 0.39 µM

COc1ncnc(Cn2cnc3c(C(=O)NCCF)cccc32)c1C
Activity [16]: >3 log10CFU
Activity [17]: 1.5 log10CFU
MIC [18]: 0.78 to 1.56 µM (≈ 0.268 to 0.536 µg/mL)
MIC [19]: > 200 µM
AUC(0-inf) [20]: 13.5 µM·h
Papp A→B [5]: 37 ×10⁻⁶ cm/s
MIC [21]: > 200 µM
MIC [22]: > 200 µM
logD [6]: 1.9
MIC [23]: > 200 µM
Cmax [24]: 5.1 µM
Activity [25]: Non-Toxic
MIC [26]: > 200 µM
MIC [27]: > 200 µM
AUC(0-inf) [28]: 78.6 µM·h
bioavailability [29]: 114%
Activity [30]: Non-Toxic
IC50 [7]: > 50000 nM
half-life [31]: 4.5 h
MIC [32]: > 200 µM
MIC [33]: > 200 µM
IC50 [8]: > 50000 nM
MIC [34]: > 200 µM
IC50 [9]: > 50000 nM
Papp B→A [10]: 14 ×10⁻⁶ cm/s
IC50 [11]: > 33000 nM
Cmax [35]: 18.3 µM
half-life [36]: 5.9 h
fraction unbound [12]: 0.32
clearance [3]: 48 mL/min/kg
Tmax [37]: 3 h
MBC [4]: 1.56 µM (≈ 0.536 µg/mL)
IC50 [2]: 34 nM
IC50 [13]: > 50000 nM
MIC [38]: > 200 µM
solubility [14]: 152 µM (≈ 52.2 µg/mL)
MIC [39]: > 200 µM
Activity [40]: Non-Toxic
MIC [41]: > 200 µM
Activity [42]: 1 log10CFU
MIC [43]: > 200 µM
MIC [1, 48]: 1.56 to 3.12 µM (≈ 0.536 to 1.07 µg/mL)
Activity [44]: 1 log10CFU
Tmax [45]: 6 to 10 h
Tmax [46]: 2 h
MIC [47]: > 200 µM
IC50 [15]: > 50000 nM

Cc1cc(C(=O)NCCF)c2ncn(Cc3ncnc(N(C)C)c3C)c2c1
IC50 [2]: 9 nM
MIC [1, 48]: < 0.39 µM

Cc1cc(C(=O)NCCF)c2ncn(Cc3ncnc(OC(F)F)c3C)c2c1
IC50 [2]: 16 nM
MIC [1, 48]: < 0.39 µM

COc1cc(C(=O)NCC(F)F)c2ncn(Cc3ncnc(OC(F)F)c3C)c2c1
IC50 [2]: 5 nM
MIC [1, 48]: < 0.39 µM
